SIAE primary = blocks human sialic acid acetylesterase; inhibition, % at 9.66 µM; AID 1053197; 370,000 tested, 0.69% active; SIAE FP-Rh probe binding, fluorescence polarization;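 active = inhibition above a cutoff: mean of compounds within the control limits plus 3 SD of those, cut at about 17% in these data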
TCR CD3 inh = blocks the human TCR-CD3 interaction; 360,000 tested, 0.37% active; TAMRA-labeled TCR probe fluorescence, biochemical; inhibition, % at 9.4 µM;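 also: recombinant mutant TCR 2C K166C tagged with TAMRA read by polarization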
HTRA1 inhibitor = inhibitors of human serine peptidase HTRA1; Q92743; inhibition, % at 5.96 µM; 340,000 tested, 0.5% active; recombinant HTRA1, FP-rhodamine activity-based probe, fluorescence polarization; AID 504803; in the data active = inhibition above about 36%
Target sequence (Q92743 whole entry, looked up): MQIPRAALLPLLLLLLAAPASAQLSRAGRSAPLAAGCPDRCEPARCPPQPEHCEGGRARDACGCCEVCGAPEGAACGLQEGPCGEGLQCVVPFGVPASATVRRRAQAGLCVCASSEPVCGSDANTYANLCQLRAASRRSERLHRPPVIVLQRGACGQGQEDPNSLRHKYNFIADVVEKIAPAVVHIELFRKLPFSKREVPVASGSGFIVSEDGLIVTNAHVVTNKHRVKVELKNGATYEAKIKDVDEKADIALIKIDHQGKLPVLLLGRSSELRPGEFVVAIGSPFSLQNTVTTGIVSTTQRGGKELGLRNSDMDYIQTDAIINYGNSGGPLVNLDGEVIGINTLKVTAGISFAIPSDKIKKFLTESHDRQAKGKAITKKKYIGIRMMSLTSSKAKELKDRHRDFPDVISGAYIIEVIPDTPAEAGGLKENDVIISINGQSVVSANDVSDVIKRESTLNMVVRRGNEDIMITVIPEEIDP
ABHD4 inh = ABHD4 (mouse) inhibition, primary FP screen; Q8VD66; purified mABHD4, FP-Rh probe fluorescence polarization; inhibition, % at 8.92 µM; 370,000 tested, 0.54% active; AID 720543;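 active = inhibition exceeding the mean over every tested compound plus 3 SD, cut at about 30% in these data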
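Doses – 8.92 µM, single dose · Material – wild-type mouse ABHD4 protein · Replication – single well per compound (singlicate) · Measure – percent inhibition of probe binding, normalized to plate controls · Schedule – 45 min compound pre-incubation plus 60 min probe step, 25 °C · Detection – fluorescence polarization with parallel and perpendicular emission, 525/598 nm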
PRMT1 inh = blocks human protein arginine methyltransferase 1; Q99873; recombinant PRMT1, activity-based probe fluorescence polarization; inhibition, % at 2.79 µM; 370,000 tested, 1.3% active;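 active = inhibition above about 21% made by adding two undisclosed values, limit read from the data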
BSA TAMRA ctr = counter-screen for TCR-CD3 interaction inhibitors: BSA probe; shares compounds with TCR CD3 inh; TAMRA-labeled BSA probe fluorescence counterscreen; inhibition, % at 9.4 µM; 1,200 tested, 10% active; AID 652035; in the data active = inhibition above about 23%
TCR-CD3 conf = TCR-CD3 interaction inhibition, confirmation. 1,200 tested, 48% active. inhibition, % at 9.4 µM. TAMRA-labeled TCR probe fluorescence binding assay. AID 652036. shares compounds with TCR CD3 inh
A number is an active result; - = inactive; . = no result given. Sampled rows, rich in hits. Any-hit rate of the full collection: about 2.6%. Rule as the data show it, unless noted: active = inhibition above about 19%; inactive = the rest.

SMILES | SIAE primary | TCR CD3 inh | HTRA1 inhibitor | ABHD4 inh | PRMT1 inh | BSA TAMRA ctr | TCR-CD3 conf
O=C(CN1C(=O)NC2(CCOc3ccccc32)C1=O)c1ccc(F)cc1 (stereo not given) | - | 19 | - | - | - | - | -
Cc1ccc2c(=O)cc(C(F)F)oc2c1 | - | 23 | - | - | - | - | -
O=C1C=CC(=O)N1Cc1ccncc1 | - | - | - | - | - | . | .
COC(=O)CC1(C(=O)OC)Nc2cc(Cl)c(Cl)cc2S(=O)(=O)N1O (stereo not given) | - | 38 | - | - | - | - | 29
COc1cc(/C=N/NC(=O)COc2ccc(Cl)cc2)ccc1OS(=O)(=O)c1ccc(C)cc1 | - | 57 | - | - | - | - | 36
C[C@H]1[C@@H]2C[C@@]3(O[C@H](c4ccccn4)N=C3C[C@@H]1c1ccccc1)N(Cc1ccncc1)C2=O | - | - | . | - | - | . | .
Cn1c(Nc2ccccc2)nc2ccccc21 | - | - | - | - | - | . | .
Cc1ccc(/C=C/C(=O)OCC(=O)c2ccc3c(c2)NC(=O)CO3)o1 | - | - | - | - | - | . | .
CC(C)Cc1nc2sc3c(=O)[nH]cnc3c2c2c1CCCC2 | - | 20 | - | - | - | - | -
CN1CCCN(C(=O)C2CCN(c3ncnc4c3sc3cccc(F)c34)CC2)CC1 | - | . | . | - | - | . | .
O=c1c2ccccc2nc(COc2ccccc2)n1/N=C/c1ccc(O)cc1O | - | 21 | - | - | - | - | 21
Cc1ccc(Cn2ccsc2=NC(=O)COC(=O)c2ccc(NC(=O)CC#N)cc2)cc1 | - | 27 | - | - | - | - | -
COC(=O)[C@]12C[C@H](CC(=O)N3CCN(C(=O)c4ccco4)CC3)C(=O)N(CCc3ccc(OC)c(OC)c3)C1=C[C@H](C(C)C)O[C@@H]2C1CC1 | - | . | . | - | - | . | .
S=C(Nc1ccccc1)OCCN1CCCC12CCC(c1ccccc1)CC2 (stereo not given) | - | . | . | - | - | . | .
CS(=O)(=O)Nc1ccc(-c2n[nH]c(=S)n2-c2ccccc2)cc1 | - | 37 | - | - | - | - | -
CCc1ccc(/C=C/C(=O)C2C(=O)c3ccccc3C2=O)cc1 | - | - | - | - | - | . | .
CCOC(=O)N1CCN(C(=O)C[C@H]2C[C@@]3(C(=O)OC)C(=C[C@H](C(C)C)O[C@@H]3C3CC3)N(Cc3ccco3)C2=O)CC1 | - | . | . | - | - | . | .
CN1CCN(c2ccc3c(c2)Oc2ccccc2CN(Cc2cn(Cc4ccc(F)cc4)nn2)S3(=O)=O)CC1 | - | . | . | - | - | . | .
Cc1nc(S/C(=C/c2ccc(-c3ccc(C(=O)O)cc3)o2)C(=O)O)n[nH]1 | - | 68 | - | - | - | - | 51
CCCNC(=O)c1ccc2snnc2c1 | - | - | - | - | - | . | .
CC(=O)OCCNc1cc(SCc2ccco2)c2nonc2c1[N+](=O)[O-] | . | . | - | . | . | . | .
O=C(CSc1nc2ccccc2c(=O)n1-c1ccc(F)c(Cl)c1)Nc1cccc(S(=O)(=O)N2CCOCC2)c1 | - | 22 | - | - | - | - | 19
O=C1NC(=Nc2ccc(O)cc2)S/C1=C/c1ccco1 | - | - | - | - | - | . | .
C=CCNC(=S)NNC(=O)c1cc(O)ccc1O | - | 38 | . | - | - | - | 23
Cc1cc(=O)oc2cc(OCC(=O)N/N=C/c3cc([N+](=O)[O-])ccc3O)ccc12 | - | 48 | - | - | - | - | 51
SMILES | SIAE primary | TCR CD3 inh | HTRA1 inhibitor | ABHD4 inh | PRMT1 inh | BSA TAMRA ctr | TCR-CD3 conf
CCOc1cccc(/C=N/NC(=S)Nc2cc(S(=O)(=O)N3CCOCC3)ccc2N2CCOCC2)c1O | - | 21 | - | - | - | - | -
CC(C)(C)C(=O)Nc1ccc(C(=O)N/N=C/c2ccccc2OC(=O)c2ccc(Cl)cc2)cc1 | - | 26 | - | - | - | 25 | 43
COC(=O)[C@]12C[C@H](CC(=O)N3CCC(c4ccccc4)CC3)C(=O)N(Cc3cccc4ccccc34)C1=C[C@H](C1CCCC1)O[C@@H]2C | - | . | . | - | - | . | .
O=C(Nc1ccc(C(O)(C(F)(F)F)C(F)(F)F)cc1)c1ccc(F)cc1Cl | - | . | . | - | - | . | .
Cc1ccc2[nH]c(C(=O)N/N=C/c3ccccc3O)c(C)c2c1 | - | 20 | - | - | - | - | -
CCCCCCCCN1C(=O)[C@@H](CC(=O)NCCCOCCCC)C[C@@]2(C(=O)OC)C1=C[C@H](C(C)(C)C)O[C@@H]2C | - | - | . | - | - | . | .
Cc1cccc(C(=O)N[C@@H]2CC[C@@]34CCCN3C(=O)CCC[C@H]4[C@H]2C)c1 | - | . | . | - | - | . | .
NC(=O)c1c(N)[nH]c(C(=O)c2ccccc2)c1-c1ccccn1 | - | . | . | - | - | . | .
C=CCNC(=S)NNC(=O)c1cccn(Cc2ccc(Cl)cc2)c1=O | - | 36 | - | - | - | - | -
